Results reported in ChEMBL document CHEMBL1148220, “Antineoplastic agents. 529. Isolation and structure of nootkastatins 1 and 2 from the Alaskan yellow cedar Chamaecyparis nootkatensis” (2004).
In brackets after ≈: the same amount, converted by molar mass. Activity calls are given as the source filed them. The rule behind the calls is not given here.

Tests used:
[1] = tested on: Cryptococcus neoformans; assay: Antimicrobial activity against Cryptococcus neoformans ATCC 90122 after 24 hrs by broth microdilution assay in presence of 25% human serum; assay type: functional; details: ATCC 90112, 24 h, in the assay text read “ATCC 90112” for “ATCC 90122”
In short: (§1)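 For yeasts, NCCLS broth microdilution was run in medium supplemented with 25% heat-inactivated, filter-sterilized normal human serum. Compounds were reconstituted in sterile DMSO and diluted in medium just before the assay. MIC was the lowest concentration giving optically clear wells.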

[2] = tested on: Candida albicans; assay: Antimicrobial activity against Candida albicans ATCC 90028 after 48 hrs by broth microdilution assay in presence of 25% human serum; assay type: functional; details: ATCC 90028, 48 h; in short: as §1
[3] = tested on: Staphylococcus aureus; assay: Antimicrobial activity against Staphylococcus aureus ATCC 29213 after 24 hrs by broth microdilution assay in presence of 25% human serum; assay type: functional; details: ATCC 29213, 24 h
In short: (§2)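 Bacteria were tested by NCCLS broth microdilution in medium containing 25% heat-inactivated, filter-sterilized normal human serum. Compounds were dissolved in sterile DMSO and diluted in medium immediately before use. MIC was the lowest concentration with no visible growth (optically clear). Assays were repeated on separate days.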

[4] = tested on: Streptococcus pneumoniae; assay: Antimicrobial activity against Streptococcus pneumoniae ATCC 6303 after 24 hrs by broth microdilution assay in presence of 25% human serum; assay type: functional; details: ATCC 6303, 24 h; in short: as §2
[5] = tested on: Enterococcus faecalis; assay: Antimicrobial activity against Enterococcus faecalis ATCC 29212 after 24 hrs by broth microdilution assay in presence of 25% human serum; assay type: functional; details: ATCC 29212, 24 h; in short: as §2
[6] = tested on: Micrococcus luteus; assay: Antimicrobial activity against Micrococcus luteus Presque Isle 456 after 24 hrs by broth microdilution assay in presence of 25% human serum; assay type: functional; in short: as §2
[7] = tested on: Escherichia coli; assay: Antimicrobial activity against Escherichia coli ATCC 25922 after 24 hrs by broth microdilution assay in presence of 25% human serum; assay type: functional; details: ATCC 25922, 24 h; in short: as §2
[8] = tested on: Enterobacter cloacae; assay: Antimicrobial activity against Enterobacter cloacae ATCC 13047 after 24 hrs by broth microdilution assay in presence of 25% human serum; assay type: functional; details: ATCC 13047, 24 h; in short: as §2
[9] = tested on: Stenotrophomonas maltophilia; assay: Antimicrobial activity against Stenotrophomonas maltophilia ATCC 13637 after 24 hrs by broth microdilution assay in presence of 25% human serum; assay type: functional; details: ATCC 13637, 24 h; in short: as §2
[10] = tested on: Neisseria gonorrhoeae; assay: Antimicrobial activity against Neisseria gonorrhoeae ATCC 49226 after 24 hrs by broth microdilution assay in presence of 25% human serum; assay type: functional; details: ATCC 49226, 24 h; in short: as §2
[11] = tested on: Cryptococcus neoformans; assay: Antimicrobial activity against fluconazole-resistant Cryptococcus neoformans after 48 hrs by broth microdilution assay in presence of 25% human serum; assay type: functional
[12] = tested on: Nakaseomyces glabratus; assay: Antimicrobial activity against Candida glabrata after 48 hrs by broth microdilution assay in presence of 25% human serum; assay type: functional; in short: as §1
[13] = tested on: Staphylococcus aureus; assay: Antimicrobial activity against methicillin-resistant Staphylococcus aureus after 24 hrs by broth microdilution assay in presence of 25% human serum; assay type: functional
In short: as §2, with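 “Bacterial” for “Bacteria were tested by”, “microdilution run” for “microdilution”, “with” for “containing”, “taken up” for “dissolved”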

[14] = tested on: Staphylococcus epidermidis; assay: Antimicrobial activity against Staphylococcus epidermidis ATCC 49461 after 24 hrs by broth microdilution assay in presence of 25% human serum; assay type: functional; details: ATCC 49461, 24 h; in short: as §2
[15] = tested on: Streptococcus pneumoniae; assay: Antimicrobial activity against penicillin-resistant Streptococcus pneumoniae after 24 hrs by broth microdilution assay in presence of 25% human serum; assay type: functional
In short: as §2, with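 “Bacterial” for “Bacteria were tested by”, “microdilution run” for “microdilution”, “with” for “containing”, “taken up” for “dissolved”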

[16] = tested on: Streptococcus pyogenes; assay: Antimicrobial activity against penicillin-resistant Streptococcus pyogenes after 24 hrs by broth microdilution assay in presence of 25% human serum; assay type: functional
In short: as §2, with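 “Bacterial” for “Bacteria were tested by”, “microdilution run” for “microdilution”, “with” for “containing”, “taken up” for “dissolved”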

[17] = tested on: Enterococcus faecium; assay: Antimicrobial activity against vancomycin-resistant Enterococcus faecium after 24 hrs by broth microdilution assay in presence of 25% human serum; assay type: functional
In short: as §2, with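 “Bacterial” for “Bacteria were tested by”, “microdilution run” for “microdilution”, “with” for “containing”, “taken up” for “dissolved”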

[18] = tested on: Rhodococcus sp.; assay: Antimicrobial activity against Rhodococcus sp. after 24 hrs by broth microdilution assay in presence of 25% human serum; assay type: functional; details: Rhodococcus sp. (in: high G+C Gram-positive bacteria); in short: as §2
[19] = tested on: MCF7; assay: Cytotoxicity against human MCF7 cells after 48 hrs by SRB assay; assay type: functional; details: MCF7, 48 h
[20] = tested on: P388; assay: Cytotoxicity against mouse P388 cells; assay type: functional; details: read-out: ED50 (the source's name)
[21] = tested on: BXPC-3; assay: Cytotoxicity against human BxPC3 cells after 48 hrs by SRB assay; assay type: functional; details: BXPC-3, 48 h
[22] = tested on: SF-268; assay: Cytotoxicity against human SF268 cells after 48 hrs by SRB assay; assay type: functional; details: SF-268, 48 h
[23] = tested on: NCI-H460; assay: Cytotoxicity against human NCI-H460 cells after 48 hrs by SRB assay; assay type: functional; details: NCI-H460, 48 h
[24] = tested on: KM-20L2; assay: Cytotoxicity against human KM20L2 cells after 48 hrs by SRB assay; assay type: functional; details: KM-20L2, 48 h
[25] = tested on: DU-145; assay: Cytotoxicity against human DU145 cells after 48 hrs by SRB assay; assay type: functional; details: DU-145, 48 h
[26] = tested on: Cryptococcus neoformans; assay: Antimicrobial activity against Cryptococcus neoformans ATCC 90122 after 24 hrs by broth microdilution assay; assay type: functional; details: ATCC 90112, 24 h, in the assay text read “ATCC 90112” for “ATCC 90122”
In short: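 Yeasts were tested by NCCLS broth microdilution. Compounds were dissolved in a small volume of sterile DMSO and diluted in the appropriate medium immediately before testing. MIC was the lowest concentration inhibiting all visible growth (optically clear). Assays were repeated on separate days.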

[27] = tested on: Candida albicans; assay: Antimicrobial activity against Candida albicans ATCC 90028 at 64 ug/mL after 48 hrs by broth microdilution assay; assay type: functional, organism-based
[28] = tested on: Staphylococcus aureus; assay: Antimicrobial activity against Staphylococcus aureus ATCC 29213 after 24 hrs by broth microdilution assay; assay type: functional; details: ATCC 29213, 24 h
In short: (§3)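 Bacterial MICs were determined by NCCLS broth microdilution. Compounds were dissolved in a small volume of sterile DMSO and diluted in the appropriate medium just before testing. MIC was the lowest concentration giving no visible growth (optically clear). Assays were repeated on separate days.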

[29] = tested on: Streptococcus pneumoniae; assay: Antimicrobial activity against Streptococcus pneumoniae ATCC 6303 after 24 hrs by broth microdilution assay; assay type: functional; details: ATCC 6303, 24 h; in short: as §3
[30] = tested on: Enterococcus faecalis; assay: Antimicrobial activity against Enterococcus faecalis ATCC 29212 after 24 hrs by broth microdilution assay; assay type: functional; details: ATCC 29212, 24 h; in short: as §3
[31] = tested on: Micrococcus luteus; assay: Antimicrobial activity against Micrococcus luteus Presque Isle 456 after 24 hrs by broth microdilution assay; assay type: functional; in short: as §3
[32] = tested on: Escherichia coli; assay: Antimicrobial activity against Escherichia coli ATCC 25922 at 64 ug/mL after 24 hrs by broth microdilution assay; assay type: functional, organism-based
[33] = tested on: Enterobacter cloacae; assay: Antimicrobial activity against Enterobacter cloacae ATCC 13047 at 64 ug/mL after 24 hrs by broth microdilution assay; assay type: functional, organism-based
[34] = tested on: Stenotrophomonas maltophilia; assay: Antimicrobial activity against Stenotrophomonas maltophilia ATCC 13637 at 64 ug/mL after 24 hrs by broth microdilution assay; assay type: functional, organism-based
[35] = tested on: Neisseria gonorrhoeae; assay: Antimicrobial activity against Neisseria gonorrhoeae ATCC 49226 at 64 ug/mL after 24 hrs by broth microdilution assay; assay type: functional; details: ATCC 49226, 24 h
[36] = tested on: Cryptococcus neoformans; assay: Antimicrobial activity against fluconazole-resistant Cryptococcus neoformans after 48 hrs by broth microdilution assay; assay type: functional
In short: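 Yeast broth microdilution following NCCLS. Compounds were dissolved in sterile DMSO and diluted in medium immediately before testing. MIC was the lowest concentration leaving the well optically clear, with no visible growth.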

[37] = tested on: Nakaseomyces glabratus; assay: Antimicrobial activity against Candida glabrata at 64 ug/mL after 48 hrs by broth microdilution assay; assay type: functional, organism-based
[38] = tested on: Staphylococcus aureus; assay: Antimicrobial activity against methicillin-resistant Staphylococcus aureus after 24 hrs by broth microdilution assay; assay type: functional
In short: (§4)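 NCCLS broth microdilution for bacteria. Compounds were dissolved in a small volume of sterile DMSO and diluted in medium just before testing. MIC was the lowest concentration giving no visible growth (optically clear). Assays were repeated on separate days.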

[39] = tested on: Staphylococcus epidermidis; assay: Antimicrobial activity against Staphylococcus epidermidis ATCC 49461 after 24 hrs by broth microdilution assay; assay type: functional; details: ATCC 49461, 24 h; in short: as §3
[40] = tested on: Streptococcus pneumoniae; assay: Antimicrobial activity against penicillin-resistant Streptococcus pneumoniae after 24 hrs by broth microdilution assay; assay type: functional; in short: as §4
[41] = tested on: Streptococcus pyogenes; assay: Antimicrobial activity against penicillin-resistant Streptococcus pyogenes after 24 hrs by broth microdilution assay; assay type: functional; in short: as §4
[42] = tested on: Enterococcus faecium; assay: Antimicrobial activity against vancomycin-resistant Enterococcus faecium after 24 hrs by broth microdilution assay; assay type: functional; in short: as §4
[43] = tested on: Rhodococcus sp.; assay: Antimicrobial activity against Rhodococcus sp. after 24 hrs by broth microdilution assay; assay type: functional; details: Rhodococcus sp. (in: high G+C Gram-positive bacteria); in short: as §3

In the case of `CO[C@@H]1C[C@H]2C(C)(C)CCC[C@]2(C)c2ccc(O)c(C(C)C)c21`, the MIC [1] is reported as > 64 µg/mL, the MIC [2] is reported as > 64 µg/mL and the MIC [3] is reported as > 64 µg/mL. For the same molecule, the MIC [4] was > 64 µg/mL, the MIC [5] was > 64 µg/mL and the MIC [6] was > 64 µg/mL. The MIC [7] was > 64 µg/mL, the MIC [8] was > 64 µg/mL and the MIC [9] was > 64 µg/mL. For the same molecule, the MIC [10] was > 64 µg/mL, the MIC [11] was > 64 µg/mL and the MIC [12] was > 64 µg/mL. For the same molecule, the MIC [13] was > 64 µg/mL, the MIC [14] was > 64 µg/mL and the MIC [15] was > 64 µg/mL. The MIC [16] was > 64 µg/mL, the MIC [17] was > 64 µg/mL and the MIC [18] was > 64 µg/mL. For the same molecule, the GI50 [19] was 1.5 µg/mL (≈ 4.74 µM), the EC50 [20] was > 10 µg/mL and the GI50 [21] was 1.5 µg/mL (≈ 4.74 µM). The GI50 [22] was 1.9 µg/mL (≈ 6 µM), the GI50 [23] was 1.8 µg/mL (≈ 5.69 µM) and the GI50 [24] was 1.6 µg/mL (≈ 5.06 µM). For the same molecule, the GI50 [25] was 1.7 µg/mL (≈ 5.37 µM), the MIC [26] was 8 µg/mL (≈ 25.3 µM) and the Activity [27] was “inactive”. It also gave an MIC [28] of 4 µg/mL (≈ 12.6 µM), an MIC [29] of 8 µg/mL (≈ 25.3 µM) and an MIC [30] of 4 µg/mL (≈ 12.6 µM). For the same molecule, the MIC [31] was 2 µg/mL (≈ 6.32 µM), the Activity [32] was “inactive” and the Activity [33] was “inactive”. For the same molecule, the Activity [34] was “inactive”, the MIC [35] was 4 µg/mL (≈ 12.6 µM) and the MFC [36] was 4 µg/mL (≈ 12.6 µM). For the same molecule, the MIC [36] was 4 µg/mL (≈ 12.6 µM), the Activity [37] was “inactive” and the MBC [38] was 8 µg/mL (≈ 25.3 µM). For the same molecule, the MIC [38] was 4 µg/mL (≈ 12.6 µM), the MBC [39] was 16 µg/mL (≈ 50.6 µM) and the MIC [39] was 2 µg/mL (≈ 6.32 µM). The MBC [40] was 16 µg/mL (≈ 50.6 µM), the MIC [40] was 16 µg/mL (≈ 50.6 µM) and the MBC [41] was 32 µg/mL (≈ 101 µM). It also gave an MIC [41] of 16 µg/mL (≈ 50.6 µM), an MBC [42] of 4 µg/mL (≈ 12.6 µM) and an MIC [42] of 4 µg/mL (≈ 12.6 µM). It also gave an MBC [43] of 8 µg/mL (≈ 25.3 µM) and an MIC [43] of 2 µg/mL (≈ 6.32 µM).
